This is a sample that favours compounds with a hit; in the whole collection about 1.7% have one here.
Scp1 inh – blocks human Scp-1 phosphatase activity | Q9GZU7 | Recombinant Scp1, phosphopeptide, malachite green phosphate absorbance | inhibition, % at 20 µM | hit rate 0.88% among 340,000;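 active means inhibition above about 50% at 20 µM, limit read from the data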;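 further: plate controls were DMSO wells with enzyme for no effect and wells lacking enzyme for full effect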
Target sequence (Q9GZU7 76-261 limits assumed): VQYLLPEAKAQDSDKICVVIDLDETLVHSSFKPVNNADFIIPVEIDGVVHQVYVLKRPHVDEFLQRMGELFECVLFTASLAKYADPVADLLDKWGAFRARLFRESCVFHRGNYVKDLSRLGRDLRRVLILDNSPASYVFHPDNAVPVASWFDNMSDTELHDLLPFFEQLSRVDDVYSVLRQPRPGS
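Times: enzyme reaction 45 min at room temperature, colour 5 min, stabilisation 30 min. Material: SCP-1 catalytic fragment, aa 76-261. Medium: Acidic Tris acetate buffer with magnesium and detergent. Signal: colorimetric free-phosphate detection, absorbance 630 nm. Read-out basis: % inhibition of SCP-1 phosphate liberation. Reagent: Phosphorylated 17-residue peptide substrate.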
LMPTP block – LMPTP (human) inhibition; P24666; recombinant LMPTP-A, OMFP fluorogenic substrate, fluorescence intensity; inhibition, % at 20 µM; hit rate 0.22% among 360,000; AID 651560;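 active means compounds that cut the enzyme signal by at least half of the control window in the single-dose screen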;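 further: plate controls were DMSO wells with enzyme plus substrate for no effect and substrate without enzyme for full effect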
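Test system – LMPTP-A phosphatase enzyme · Quantity – 0.625 nM LMPTP-A final · Reagent – OMFP substrate, 400 µM final · Dosing – one test concentration per compound, 20 µM, with 3% DMSO overall · Timing – 50 min enzyme reaction at room temperature, protected from light · Detection – fluorescence intensity · Controls – substrate-only low control, DMSO enzyme-plus-substrate high control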
DNMT1 block – DNMT1 (human) enzyme inhibition. DNMT1 molecular beacon, Hinp1I cleavage, fluorescence. inhibition (reported as % activation of signal), % at 10 µM. hit rate 0.83% among 360,000. AID 588458; in the data active means inhibition above about 50%
SUMO1 PPI mod – alters human SUMO1 binding to SIM partners; P63165; SUMO1 binding to a labelled peptide, TR-FRET, 1 h; AID 602429; hit rate 0.33% among 360,000; inhibition, % at 20 µM; in the data active means inhibition above about 37%
STEP block – inhibitors of human striatal-enriched phosphatase STEP | P54829 | recombinant STEP, OMFP fluorogenic substrate, fluorescence | inhibition, % at 20 µM | hit rate 0.25% among 360,000 | AID 588621;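 active means inhibition at 20 µM, scaled per plate between control wells, above about 37%, limit read from the data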;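 further: 0% = DMSO with enzyme and substrate and 100% = substrate only without enzyme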
Target sequence (P54829 whole entry, looked up): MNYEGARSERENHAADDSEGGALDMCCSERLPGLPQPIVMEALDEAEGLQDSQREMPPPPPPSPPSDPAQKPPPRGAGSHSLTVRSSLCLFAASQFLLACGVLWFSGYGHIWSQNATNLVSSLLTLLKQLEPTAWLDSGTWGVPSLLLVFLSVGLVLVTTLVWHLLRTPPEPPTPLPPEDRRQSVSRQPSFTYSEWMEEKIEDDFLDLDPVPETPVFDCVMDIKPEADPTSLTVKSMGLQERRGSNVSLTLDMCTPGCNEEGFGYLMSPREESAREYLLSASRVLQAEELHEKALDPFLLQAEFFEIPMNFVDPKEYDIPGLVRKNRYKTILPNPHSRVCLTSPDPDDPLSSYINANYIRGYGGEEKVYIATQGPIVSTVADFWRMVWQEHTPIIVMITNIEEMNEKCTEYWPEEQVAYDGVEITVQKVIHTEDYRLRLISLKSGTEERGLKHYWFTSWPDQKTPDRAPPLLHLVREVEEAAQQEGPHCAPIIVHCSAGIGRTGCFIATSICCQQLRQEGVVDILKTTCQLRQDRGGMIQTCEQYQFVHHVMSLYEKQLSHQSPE
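medium = Bis-Tris buffer pH 6.0, 2.5 mM DTT, 0.005% Tween 20 | test system = STEP (striatal-enriched tyrosine phosphatase) enzyme, cell-free | measure = normalized % inhibition | compound dosing = 20 µM, 1% DMSO | also added = 25 µM OMFP | schedule = reaction 20 min, ambient temperature | measured by = fluorescence read at 480 nm ex / 540 nm em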
Numbers without * were called inactive; / = no result given; ! = not confirmed by another sample.

SMILES | Scp1 inh | LMPTP block | DNMT1 block | SUMO1 PPI mod | STEP block
CCOC(=O)N1CCC(NC(=O)c2cc3c(-c4ccc(Cl)cc4)nn(C)c3s2)CC1 | -15.2 | 0.7 | -14.3 | 73.1* | 3.2
N#CC(C#N)=C(N)/C(C#N)=C/c1cc(O)c(O)c(O)c1 | -0.7 | 50.6* | -1.6 | -20.5 | 1.9
O=C(N/N=C/c1ccncc1)c1cc2c(ccc3ccccc32)o1 | 8.6 | 5.9 | -0.9 | 52.5* | 2.9
COc1ccc(Br)cc1CN1CCN(C(=O)c2cccc(F)c2)CC1 | -5.7 | -1.3 | 0.8 | 0.3 | -1.2
C=C(C)C(=O)Oc1ccc(N=Nc2ccc(C)cc2)ccc1=O | 85.4* | 10.1 | 95.4* | 47.5* | 11.4
O=C1NN(c2cccc(Br)c2)C(=O)/C1=C/c1ccc(-c2cc([N+](=O)[O-])ccc2O)o1 | 98.9* | 76.7* | 52.6* | 102.3* | 69.5*
O=C1/C(=C\c2ccc(O)cc2)SC(=S)N1Cc1ccccc1 | 23.0 | 1.4 | -3.6 | -14.1 | -2.1
CCCC(C(=O)NCc1ccc(OC)cc1)N(Cc1ccco1)C(=O)c1snc(C(N)=O)c1N (centres undefined) | -11.3 | -1.4 | -3.5 | 51.2* | 1.6
Cc1cc(/C=C\c2ccc3cc(N(C)C)ccc3[n+]2C)c(C)n1-c1ccccc1 | 43.4 | 78.2* | 53.5* | 0.4 | 15.3
CCc1ccc(NC(=O)c2noc3c2CCc2ccccc2-3)cc1 | -13.1 | 1.5 | -4.9 | 1.0 | 2.9
Cc1ccc(-c2nn3c(C)nnc3s2)cc1NC(=O)c1ccc(-c2ccc(Cl)cc2Cl)o1 | 43.1 | 43.6 | 65.9* | 12.3 | 93.4*
Cc1cccc2c(N)c3c(nc12)CCCC3 (tested in a mixture with another compound) | -3.4 | 0.8 | 5.6 | -14.1 | -1.7
CN(C)c1ccc(/C=N/N=C2/NC(=O)/C(=C/c3ccc([N+](=O)[O-])cc3)S2)cc1 | -1.9 | 4.1 | 66.1* | -30.2 | 7.3
Cc1ccc(NC(=O)N/C=C/c2ccco2)cc1C | -6.0 | 0.6 | 56.7* | 14.7 | 2.4
O=C(O)CSc1nc2sc3c(c2c(=O)n1Cc1ccccc1)CCCCC3 | -15.6 | 1.3 | 3.4 | 8.3 | 2.5
Cc1cc(N2CCN(c3nc(-c4ccccc4)cs3)CC2)c2ccccc2n1 | 1.6 | 81.9* | -8.4 | -1.4 | 4.7
CCCN1CCN(C(=O)Cn2cnc3sc(C)c(S(=O)(=O)N4CCC(C)CC4)c3c2=O)CC1 | -5.8 | -0.9 | 15.9 | 47.7* | -1.9
CCOC(=O)c1sc2nc3c(SCCC(=O)O)cc(C(=O)c4cc(OC)ccc4O)cn3c(=O)c2c1C | 26.7 | 91.7* | 104.2* | 83.8* | 96.4*
CCC(=O)Nc1nonc1-c1nc2ccccc2n1Cc1ccc(Cl)c(Cl)c1 | 56.3* | / | / | / | /
O=S(=O)(c1ccccc1)c1nnn2c1nc(NC1CCN(Cc3ccccc3)CC1)c1cc(Cl)ccc12 | 5.8 | 27.0 | -1.1 | -12.7 | 12.2
O=C1C=CC(=Nc2ccc(F)cc2)O1 | -1.0 | -2.0 | -0.2 | -3.2 | 1.6
CC(C)c1ccc(S(=O)(=O)N2CCN(CC(=O)c3ccc(O)c(O)c3)CC2)cc1 | / | 67.8* | 3.6 | -3.0 | 1.8
O=C(C1=C[C@@H]2[C@H]3C(=O)N(c4cccc(Cl)c4)C(=O)[C@H]3[C@@H](C(=O)c3ccc(Cl)cc3)N2C=C1)c1ccccc1 | -9.6 | 2.6 | 68.7* | -2.5 | 3.6
COc1cc(CC(NC(C)=O)C(=O)NC2CCN(c3nc(C)cc(C)c3C#N)CC2)cc(OC)c1 (centres undefined) | 3.2 | -0.6 | 13.1 | 41.7* | -0.6
O=C(N/N=C/c1ccc2nccnc2c1)c1ccc(Br)cc1 | 36.1 | -0.2 | 1.2 | -22.2 | -1.3
SMILES | Scp1 inh | LMPTP block | DNMT1 block | SUMO1 PPI mod | STEP block
COc1cccc(N2[C@@H](CC(C)=O)c3ccccc3S2(=O)=O)c1 | -5.2 | 0.5 | 3.5 | 4.0 | -1.3
O=C(O)Cc1c[nH]c2ccccc12 | 6.8 | 0.5 | -0.9 | -0.7 | 2.1
CCOc1cc(/C=C2\C(=O)ON=C2C)ccc1OCc1ccccc1 | -17.6 | -0.7 | 7.6 | 39.6* | 0.9
Fc1ccccc1COc1ccc(-c2nnn(Cc3ccccc3F)n2)cc1 | -18.5 | 2.9 | -6.9 | 3.2 | -0.9
COc1ccc(-c2cc(-c3ccccc3)c(C#N)c(S(C)=O)n2)cc1 (centres undefined) | -6.0 | 0.2 | 4.7 | 19.5 | -1.1
Cc1ccc(C2CC(=O)N3CN(c4ccc(Br)cc4)CSC3=C2C#N)o1 (centres undefined) | -12.6 | 13.9 | 101.2* | 17.7 | 13.2
O=C(O)CCc1ccc(-c2ccccc2)n1CC(=O)O | 4.5 | -0.5 | 0.1 | 1.7 | 0.1
O=C1CC(c2ccc(O)c(O)c2)Oc2c1ccc(O)c2O (centres undefined) | 52.8* | 59.6* | 43.4 | 19.6 | 3.3
Cc1ccc(/C=C2/NC(=O)N(Cc3ccccc3)C2=O)o1 | -4.6 | -0.2 | -7.1 | -13.0 | 0.7
O=C(Nc1ccccc1-c1nc2ccccc2[nH]1)c1ccc(S(=O)(=O)N2CCCCC2)cc1 | -2.0 | 0.2 | -2.1 | 9.8 | 47.1*
Cc1ccc(NC(=O)N/C=C/c2ccco2)c(C)c1 | 8.9 | 24.6 | 28.7 | -0.5 | 2.4
Cc1ccccc1CN1C(=O)c2ccccc2S1(=O)=O | -3.8 | -0.6 | -2.3 | 43.6* | 0.4
N#Cc1c(N)c(C#N)c(-c2ccc3c(c2)OCO3)c2c1CCCC2 | -14.2 | 3.6 | -7.0 | 43.6* | -0.4
O=C1C(Cl)=C(N2CCCCCC2)C(=O)N1c1ccc(Cl)cc1 | -4.7 | 1.9 | 1.5 | -20.5 | 19.6
COc1ccc(NC(=O)COC(=O)c2ccc(S(=O)(=O)N3CC(C)CC(C)C3)cc2)cc1OC (centres undefined) | / | 1.6 | 20.1 | 10.8 | 0.5
Cc1sc2nc3c4ccccc4c(NCc4ccco4)nn3c(=O)c2c1C | -5.2 | 5.2 | 0.6 | 75.1* | -1.4
c1cnc2ccc(-n3ccnc3)cc2c1 | / | -0.8 | 3.6 | -1.5 | -2.4
CC(C)CCCCCCCCCCCCC(=O)NCC(=O)NC1C(C)OC(Nc2ncnc3nc[nH]c23)C(O)C1O (centres undefined) | -7.6 | -1.4 | 93.8* | 11.6 | 1.4
CCN(C(=O)COC(=O)c1ccc(SC)cc1OC)C1CCS(=O)(=O)C1 (centres undefined) | -7.3 | 0.0 | -4.1 | 2.0 | -2.3
Cc1cc(C)c(C)c(S(=O)(=O)N2CCN(C(=O)c3cc(S(=O)(=O)N4CCOCC4)ccc3F)CC2)c1C | 24.5 | 2.0 | -6.1 | -3.5 | 2.8
CCn1cc(C(=O)O)c(=O)c2cc(F)c(N3CCN(C(=S)NC(=O)c4ccc(OC)cc4)CC3)cc21 | -9.1 | 67.3* | 0.9 | 5.6 | 6.6
COc1ccc(Cl)cc1C(=O)NNC(=O)CCNS(=O)(=O)c1ccccc1 | -6.7 | -2.3 | 0.5 | 4.2 | 4.4
CN(CC(=O)NCCCc1ccccc1)S(=O)(=O)c1ccc(Br)cc1 | -7.3 | 0.4 | 0.4 | -0.8 | 2.0
O=C(O)c1csc(N/N=C/c2ccc(Br)cc2)n1 | -1.4 | 58.5* | 13.3 | 4.9 | -1.3
c1ccc(-c2nc(-n3nc4ccccc4n3)nc3ccccc23)cc1 | -17.8 | 6.2 | -3.8 | -6.3 | 3.0
CCc1nn(C(CC)C(=O)NCC(C)c2ccccc2)c(=O)c2cc3occc3n12 (centres undefined) | -6.3 | 4.0 | 1.0 | 1.2 | -2.5
COc1ccc(-c2ccccc2)cc1NC(=O)[C@@H]1O[C@H](CO)[C@@H](O)[C@H]1O | / | -1.4 | -0.5 | 3.9 | -1.4
O=C(CN1CCN(S(=O)(=O)c2ccc(Br)cc2)CC1)c1ccc(O)c(O)c1 | 4.8 | 59.0* | 2.5 | -6.0 | 2.6

Screens deposited in PubChem BioAssay by Sanford-Burnham Center for Chemical Genomics.
